According to ChEMBL document CHEMBL4334464, “From Phenylthiazoles to Phenylpyrazoles: Broadening the Antibacterial Spectrum toward Carbapenem-Resistant Bacteria” (J Med Chem, 2019):

Key:
[1] = test system: Staphylococcus aureus; assay: Antibacterial activity against methicillin-resistant Staphylococcus aureus NRS123-USA400 clinical isolates assessed as ratio of MIC after and before 1 serial passages by broth microdilution assay; type: functional
Summary of the method: (§1)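 MRSA USA400 was serially passaged over a 14-day period in the presence of each compound or control antibiotic. MIC was determined by broth microdilution after each passage. A four-fold rise in MIC was taken as a sign of resistance.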

[2] = test system: Staphylococcus aureus; assay: Antibacterial activity against methicillin-resistant Staphylococcus aureus NRS123-USA400 clinical isolates assessed as ratio of MIC after and before 13 serial passages by broth microdilution assay; type: functional; summary of the method: as §1

CO[C@H]1/C=C/O[C@@]2(C)Oc3c(C)c(O)c4c(O)c(c(/C=N/N5CCN(C)CC5)c(O)c4c3C2=O)NC(=O)/C(C)=C\C=C\[C@H](C)[C@H](O)[C@@H](C)[C@@H](O)[C@@H](C)[C@H](OC(C)=O)[C@@H]1C [RIFAMPIN]
Ratio [1]: 7
Ratio [2]: >500000
